The source of these data is ChEMBL document CHEMBL1135733, “6-Sulfonylchromenes as highly potent K(ATP)-channel openers” (J Med Chem, 2002).

In general, Emax refers to the size of the effect at its maximum, as opposed to the concentration needed. The EC50 is the midpoint of the concentration-response curve. As usually defined, the pKD is the KD on a negative log10 scale, so that one unit is a factor of ten. A high value points to a low KD.

Molecules are shown by their SMILES.

For assay [1], the species on record is Rattus norvegicus. Put plainly: Difference between the pEC50 values in rat aorta and trachea as an indicator of selectivity. The class given is functional.
Assay [2] is filed under the species Rattus norvegicus. Nature of the assay: Maximum level of relaxation of aortic rings measured as percentage of basal tension. Format: functional. The note with it: Aorta. The method, boiled down: (§1)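 Isolated rat aortic rings at 5 mN resting force in supplemented Krebs solution, 32.5 °C, equilibrated 2 h with two test contractures; cumulative concentration-effect curves, effects as % of basal force (100% relaxation) vs maximum force (0%). pEC50 by linear extrapolation at half-maximal effect; Emax as % of basal tension; mean ± SEM, n = 4–6; paired time controls.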

Assay [3] is filed under the species Rattus norvegicus. Nature of the assay: Maximum level of relaxation of tracheal strips measured as percentage of basal tension. The conditions noted are these: Trachea. The class given is functional. The method, boiled down:
(§2)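 Rat tracheal strips at 10 mN resting force in supplemented Krebs solution, 32.5 °C, equilibrated 2 h with two test contractures; concentration-effect curves, effects as % of basal force (100% relaxation) vs maximum force (0%). pEC50 by linear extrapolation at half-maximal effect; Emax as % of basal tension; mean ± SEM, n = 4–6; paired time controls.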

The species named for assay [4] is Rattus norvegicus. Put plainly: Dilator activity expressed as potency for relaxation of Aortic rings precontracted with 25 mM K. Format: functional. The method, boiled down:
as §1

Assay [5] addresses ATP-binding cassette sub-family C member 9 (Rattus norvegicus) (UniProt Q63563). Put plainly: Binding affinity towards Sulfonylurea receptor 2B (SUR2B) in cultured rat aortic smooth muscle cells (SMC).
The target is the same in assay [6]. Put plainly: Binding affinity to the sulfonylurea receptor 2A (SUR2A) in purified membranes of rat-heart myocytes. Format: cell membranes.
The species named for assay [7] is Rattus norvegicus. Nature of the assay: Dilator activity expressed as potency for relaxation of Tracheal strips percontracted with 0.6 uM carbachol. The class given is functional. The method in brief:
as §2

Sequence of ATP-binding cassette sub-family C member 9 (Rattus norvegicus) (Q63563 whole entry): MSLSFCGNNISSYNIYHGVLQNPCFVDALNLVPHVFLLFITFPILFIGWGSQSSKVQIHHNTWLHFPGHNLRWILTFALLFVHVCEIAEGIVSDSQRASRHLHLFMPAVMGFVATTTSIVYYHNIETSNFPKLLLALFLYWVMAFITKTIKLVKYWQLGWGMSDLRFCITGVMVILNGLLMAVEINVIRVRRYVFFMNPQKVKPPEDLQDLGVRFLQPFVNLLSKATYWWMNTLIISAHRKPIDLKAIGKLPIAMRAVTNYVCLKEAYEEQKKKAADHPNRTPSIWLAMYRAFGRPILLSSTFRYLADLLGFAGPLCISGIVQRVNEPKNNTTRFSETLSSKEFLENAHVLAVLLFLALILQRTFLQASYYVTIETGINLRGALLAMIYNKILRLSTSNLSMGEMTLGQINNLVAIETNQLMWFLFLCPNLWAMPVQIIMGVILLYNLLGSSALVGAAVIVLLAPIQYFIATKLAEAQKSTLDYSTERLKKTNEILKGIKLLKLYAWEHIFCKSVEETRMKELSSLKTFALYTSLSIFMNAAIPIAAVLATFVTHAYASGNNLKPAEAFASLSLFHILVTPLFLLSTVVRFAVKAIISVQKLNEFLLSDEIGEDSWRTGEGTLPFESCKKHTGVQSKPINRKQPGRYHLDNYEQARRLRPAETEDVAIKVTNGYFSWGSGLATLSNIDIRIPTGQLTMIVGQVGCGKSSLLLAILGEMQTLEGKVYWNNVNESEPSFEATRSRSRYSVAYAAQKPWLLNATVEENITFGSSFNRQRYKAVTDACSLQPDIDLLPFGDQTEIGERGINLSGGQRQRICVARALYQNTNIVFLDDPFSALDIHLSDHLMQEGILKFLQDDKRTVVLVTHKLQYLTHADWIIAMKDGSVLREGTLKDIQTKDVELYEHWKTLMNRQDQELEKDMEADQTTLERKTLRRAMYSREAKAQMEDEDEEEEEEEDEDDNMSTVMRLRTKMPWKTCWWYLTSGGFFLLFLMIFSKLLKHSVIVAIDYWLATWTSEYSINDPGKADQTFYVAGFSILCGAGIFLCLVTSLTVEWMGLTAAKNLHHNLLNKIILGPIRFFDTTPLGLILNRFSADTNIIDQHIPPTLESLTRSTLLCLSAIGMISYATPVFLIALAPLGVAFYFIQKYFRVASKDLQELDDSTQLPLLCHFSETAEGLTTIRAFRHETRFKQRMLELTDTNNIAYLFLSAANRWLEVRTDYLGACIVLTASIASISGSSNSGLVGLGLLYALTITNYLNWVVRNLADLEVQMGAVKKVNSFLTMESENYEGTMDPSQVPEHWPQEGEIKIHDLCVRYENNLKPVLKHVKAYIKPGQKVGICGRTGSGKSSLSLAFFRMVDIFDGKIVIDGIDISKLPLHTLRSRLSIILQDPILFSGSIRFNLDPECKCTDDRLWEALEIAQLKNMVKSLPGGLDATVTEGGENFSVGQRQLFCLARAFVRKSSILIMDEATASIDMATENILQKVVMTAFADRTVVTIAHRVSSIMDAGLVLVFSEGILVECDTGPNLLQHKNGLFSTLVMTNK

As for `CCNS(=O)(=O)c1ccc2c(c1)C(n1ccccc1=O)=CC(C)(C)O2`, the “Delta pEC50” value in assay [1] is 0.88. In addition, the results for the Emax in assay [2] and in assay [3] were 72.4% and 87%, respectively. Besides, the half-maximal effective concentration (EC50) in assay [4] is 56.2 nM. The pKD was determined as 7 in assay [5] and 6.7 in assay [6].
On to `[2H]c1c([2H])c([2H])c(NS(=O)(=O)c2ccc3c(c2)C(n2ccccc2=O)=CC(C)(C)O3)c([2H])c1[2H]`, for which, in assay [1], the “Delta pEC50” value worked out at 0.82. Also, the results for the Emax in assay [2] and in assay [3] were 82.5% and 88%, respectively. Besides, the half-maximal effective concentration (EC50) in assay [4] is 2 nM; in assay [7], 13.2 nM.
Consider `CC1(C)C=C(n2ccccc2=O)c2cc(S(N)(=O)=O)ccc2O1`, for which the “Delta pEC50” value in assay [1] was found to be 0.51. The Emax amounted to 77.5% in assay [2] and 92.1% in assay [3]. Further, the figures for the EC50 in assay [4] and in assay [7] were 69.2 nM and 224 nM, respectively. Also, the pKD was 6.94 in assay [5] and 6.5 in assay [6].
For `CC1(C)C=C(n2ccccc2=O)c2cc(C#N)ccc2O1` [BIMAKALIM], the “Delta pEC50” value in assay [1] turned out to be 0.99. In addition, the Emax in assay [2] was determined as 92.3%; in assay [3], 84.2%. Moreover, the EC50 in assay [4] was 16.2 nM; in assay [7], 158 nM. Also, the negative logarithm of the KD (pKD) was 7.98 in assay [5] and 7.25 in assay [6].
Take `CC1(C)C=C(n2ccccc2=O)c2cc(S(=O)(=O)Oc3ccccc3)ccc2O1`: the “Delta pEC50” value in assay [1] is reported as 0.72. For the same compound, the values for the maximum response (Emax) in assay [2] and in assay [3] were 67.9% and 86.7%, respectively. For the same compound, the EC50 in assay [4] was 2.51 nM; in assay [7] it was 13.2 nM. For the same compound, the pKD turned out to be 8.55 in assay [5] and 7.78 in assay [6].
As for `CC1(C)C=C(n2ccccc2=O)c2cc(S(=O)(=O)NC3CCCC3)ccc2O1`, the figures for the pKD in assay [5] and in assay [6] were 6.27 and 5.85, respectively.
For `CC1(C)C=C(n2ccccc2=O)c2cc(S(=O)(=O)NCc3ccccc3)ccc2O1`, the “Delta pEC50” value in assay [1] stood at 0.4. The Emax stood at 71.1% in assay [2] and 77.5% in assay [3]. Also, the EC50 in assay [4] is 525 nM; in assay [7], 1320 nM. Also, the pKD in assay [5] was found to be 6; in assay [6], 5.28.
Compound `CC1(C)C=C(n2ccccc2=O)c2cc(S(=O)(=O)NC(=O)NC3CCCCC3)ccc2O1` registered a pKD in assay [6] of 5.25.
`CC1(C)C=C(n2ccccc2=O)c2cc(S(=O)(=O)F)ccc2O1`: the “Delta pEC50” value in assay [1] stood at 1.3. For the same compound, the Emax worked out at 84.4% in assay [2] and 90.5% in assay [3]. The EC50 in assay [4] is 4.79 nM; in assay [7], 93.3 nM. In addition, the negative logarithm of the KD (pKD) worked out at 8.01 in assay [5] and 7.83 in assay [6].
Regarding `CC(C)NS(=O)(=O)c1ccc2c(c1)C(n1ccccc1=O)=CC(C)(C)O2`, the “Delta pEC50” value in assay [1] is recorded as 0.46. Moreover, the figures for the maximum response (Emax) in assay [2] and in assay [3] were 76.9% and 94.8%, respectively. Besides, the values for the EC50 in assay [4] and in assay [7] were 676 nM and 1950 nM, respectively. The results for the pKD in assay [5] and in assay [6] were 5.08 and 5.18, respectively.
With `CC1(C)C=C(n2ccccc2=O)c2cc(S(=O)(=O)Nc3ccc(Br)cc3)ccc2O1`, the figures for the pKD in assay [5] and in assay [6] were 6.65 and 5.77, respectively.
Take `CC1(C)C=C(n2ccccc2=O)c2cc(S(=O)(=O)N=[N+]=[N-])ccc2O1`: the “Delta pEC50” value in assay [1] is 1.1. The results for the maximum response (Emax) in assay [2] and in assay [3] were 88.3% and 77.2%, respectively. Moreover, the EC50 in assay [4] is 16.2 nM; in assay [7], 204 nM. Moreover, the pKD in assay [6] stood at 7.83.
Consider `CC1(C)C=C(n2ccccc2=O)c2cc(S(=O)(=O)Nc3ccc([N+](=O)[O-])cc3)ccc2O1`, for which the “Delta pEC50” value in assay [1] is given as 0.69. The results for the maximal effect (Emax) in assay [2] and in assay [3] were 82.2% and 75.6%, respectively. The 50% effective concentration (EC50) in assay [4] is 2090 nM; in assay [7] it was 10200 nM. Further, the results for the pKD in assay [5] and in assay [6] were 5.8 and 5.35, respectively.
With `CC1(C)C=C(n2ccccc2=O)c2cc(S(=O)(=O)NCCO)ccc2O1`, the “Delta pEC50” value in assay [1] is listed as 0.96. The Emax in assay [2] came to 95.5%; in assay [3] it was 87.9%. The EC50 in assay [4] was 110 nM; in assay [7], 1000 nM. For the same compound, the values for the pKD in assay [5] and in assay [6] were 6.34 and 6.16, respectively.
Consider `CC1(C)C=C(n2ccccc2=O)c2cc(S(=O)(=O)Nc3ccccc3)ccc2O1`, for which the “Delta pEC50” value in assay [1] worked out at 0.66. The Emax in assay [2] is 63.6%; in assay [3] it was 84.5%. The half-maximal effective concentration (EC50) in assay [4] is 3.09 nM. The pKD in assay [5] stood at 8.05; in assay [5] (tested as the 2H-labelled form) it was 8.13; in assay [6], 7.83; in assay [6] (tested as the 2H-labelled form), 7.73.
With `CC1(C)C=C(n2ccccc2=O)c2cc(S(=O)(=O)Nc3ccc(C#N)cc3)ccc2O1`, the “Delta pEC50” value in assay [1] is on record as 0.72. Moreover, the Emax in assay [2] came out at 84%; in assay [3] it was 90.8%. Also, the EC50 in assay [4] was 263 nM; in assay [7], 1380 nM. The negative-log KD (pKD) in assay [5] worked out at 6.12; in assay [6], 5.5.
With `COc1ccc(NS(=O)(=O)c2ccc3c(c2)C(n2ccccc2=O)=CC(C)(C)O3)cc1`, the “Delta pEC50” value in assay [1] is 0.62. In addition, the Emax in assay [2] turned out to be 77.9%; in assay [3] it was 84.2%. In addition, the figures for the EC50 in assay [4] and in assay [7] were 117 nM and 490 nM, respectively. Besides, the results for the pKD in assay [5] and in assay [6] were 6.61 and 6.27, respectively.
In the case of `CC1(C)C=C(n2ccccc2=O)c2cc(S(=O)(=O)Nc3ccccc3F)ccc2O1`, the negative logarithm of the KD (pKD) in assay [5] was 7.96; in assay [6] it was 7.63.
In the case of `CC1(C)C=C(n2ccccc2=O)c2cc(S(=O)(=O)NC(=O)Nc3ccccc3)ccc2O1`, in assay [1], the “Delta pEC50” value is 0.85. Moreover, the values for the maximal effect (Emax) in assay [2] and in assay [3] were 90.8% and 99.5%, respectively. Moreover, the EC50 in assay [4] was 1410 nM; in assay [7] it was 10000 nM. For the same compound, the pKD in assay [6] was 5.5.
As for `CN(c1ccccc1)S(=O)(=O)c1ccc2c(c1)C(n1ccccc1=O)=CC(C)(C)O2`, the “Delta pEC50” value in assay [1] turned out to be 0.75. The Emax in assay [2] was 64.2%; in assay [3] it was 86.5%. Also, the EC50 is 1.74 nM in assay [4] and 9.77 nM in assay [7]. Also, the pKD in assay [5] came to 7.87; in assay [6], 7.69.
For `CC1(C)C=C(n2ccccc2=O)c2cc(S(=O)(=O)N3CCOCC3)ccc2O1`, the “Delta pEC50” value in assay [1] came out at 0.85. For the same compound, the Emax in assay [2] came to 75.5%; in assay [3], 85.1%. For the same compound, the EC50 is 85.1 nM in assay [4] and 603 nM in assay [7]. Further, the pKD came to 6.73 in assay [5] and 6.44 in assay [6].
As to `CC1(C)C=C(n2ccccc2=O)c2cc(S(=O)(=O)Nc3ccccc3Br)ccc2O1`, the results for the pKD in assay [5] and in assay [6] were 7.64 and 6.86, respectively.
Take `CCN(CC)S(=O)(=O)c1ccc2c(c1)C(n1ccccc1=O)=CC(C)(C)O2`: the pKD in assay [5] stood at 6.94; in assay [6] it was 6.45.
In the case of `CC1(C)Oc2ccc(S(=O)(=O)c3ccccc3)cc2[C@@H](N2CCCC2=O)[C@@H]1O` [RILMAKALIM], the “Delta pEC50” value in assay [1] is 1.05. Moreover, the Emax is 81.2% in assay [2] and 78.5% in assay [3]. Further, the half-maximal effective concentration (EC50) in assay [4] was 2.4 nM; in assay [7], 26.9 nM. Moreover, the values for the negative logarithm of the KD (pKD) in assay [5] and in assay [6] were 8.15 and 7.57, respectively.
`CC1(C)C=C(n2ccccc2=O)c2cc(S(=O)(=O)c3ccccc3)ccc2O1`: in assay [1], the “Delta pEC50” value turned out to be 1.02. Also, the values for the Emax in assay [2] and in assay [3] were 79.3% and 88.1%, respectively. The EC50 in assay [4] was 17.4 nM; in assay [7] it was 182 nM. The negative logarithm of the KD (pKD) in assay [5] was determined as 7.19; in assay [6], 6.86.
For `CN(C)S(=O)(=O)c1ccc2c(c1)C(n1ccccc1=O)=CC(C)(C)O2`, the “Delta pEC50” value in assay [1] is on record as 0.77. Also, the figures for the maximal response (Emax) in assay [2] and in assay [3] were 78.3% and 74.1%, respectively. The half-maximal effective concentration (EC50) in assay [4] was 16.2 nM; in assay [7], 95.5 nM. Also, the results for the pKD in assay [5] and in assay [6] were 7.2 and 6.91, respectively.
As to `CNS(=O)(=O)c1ccc2c(c1)C(n1ccccc1=O)=CC(C)(C)O2`, in assay [1], the “Delta pEC50” value was 0.89. The results for the Emax in assay [2] and in assay [3] were 85.8% and 83%, respectively. Besides, the EC50 in assay [4] is 17.8 nM; in assay [7], 138 nM. Moreover, the negative logarithm of the KD (pKD) in assay [5] was determined as 7.26; in assay [6], 7.18.
